Results reported in article PMC7106486 (Science translational medicine, 2019).

Key:
[1] = test system: Klk6 and cytokine (Il6, Il17a, Il17f) mRNA in murine skin; assay: Klk6 and cytokine mRNA expression on murine skin; format: in vivo, mouse C57BL/6; details: synthetic autoinducing peptide 10 μg with S. aureus 1 × 10^7 CFU, 48 hours
Summary of the method: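 Male C57BL/6 mice, 8 weeks old, shaved and Nair-depilated (2 min), then rested 48 h. S. aureus USA300 LAC (agr type I, from 18 h cultures in 3% TSB at 37°C), 1 × 10^7 CFU in 3% TSB (100 μl), applied with synthetic autoinducing peptide (10 μg, DMSO) on 2-cm2 gauze under Tegaderm to back skin for 48 h. Applied CFU confirmed next day; n = 5.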

[2] = test system: murine back skin treated with S. aureus; assay: Transepidermal water loss; format: in vivo, mouse C57BL/6; details: synthetic autoinducing peptide 10 μg with S. aureus 1 × 10^7 CFU, 48 hours
Summary of the method: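 Back skin of 8-week male C57BL/6 mice depilated (shave plus Nair 2 min), allowed 48 h barrier recovery. S. aureus USA300 LAC agr type I (1 × 10^7 CFU, 100 μl 3% TSB) plus synthetic autoinducing peptide (10 μg, DMSO) applied on 2-cm2 gauze under Tegaderm for 48 h. Transepidermal water loss measured by Tewameter on treated skin; n = 5.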

[3] = test system: clinical S. aureus strains expressing PSMα; assay: Protection against clinical S. aureus strains expressing PSMα
[4] = test system: S. aureus USA300 LAC agr type I P3-YFP; assay: S. aureus agr activity, P3-YFP reporter, in vitro; format: cell-based; details: synthetic peptide, overnight culture

Q: Which “Klk6 expression on murine skin (in words)” value [1] does the source give for “S-Y-N-V-c(C-G-G-Y-F) [S. hominis C5 autoinducing peptide]” here?
A: inhibited TEWL, Klk6

Q: And the “TEWL on murine skin (in words)” value [2]?
A: inhibited TEWL

Q: And the “protection against clinical S. aureus strains (in words)” value [3]?
A: protective against clinical S. aureus strains expressing PSMα

Q: What about the “inhibition of S. aureus agr activity (in words)” value [4] of the same substance?
A: potently inhibited S. aureus agr activity in a dose-dependent manner

Q: What about the “inhibition of S. aureus agr activity (in words)” value ([4]; listed as SYNVCGGYF) of the same substance?
A: highly potent inhibitor of S. aureus agr activity
